ChEMBL document CHEMBL1153716, “Constrained peptidomimetics reveal detailed geometric requirements of covalent prolyl oligopeptidase inhibitors” (J Med Chem, 2009)
pIC50: −log10 of the molar value. Activity calls are given as the source filed them. No cut-off for these calls is given here.

Legend:
[1] = target: Dipeptidyl peptidase 4 (Homo sapiens) (UniProt P27487); assay: Inhibition of DPP4 in human fibroblast extracts assessed as blockade of Gly-Pro-AMC substrate hydrolysis at 100 uM by fluorimetric assay
Chain of Dipeptidyl peptidase 4 (Homo sapiens) (P27487 whole entry, looked up): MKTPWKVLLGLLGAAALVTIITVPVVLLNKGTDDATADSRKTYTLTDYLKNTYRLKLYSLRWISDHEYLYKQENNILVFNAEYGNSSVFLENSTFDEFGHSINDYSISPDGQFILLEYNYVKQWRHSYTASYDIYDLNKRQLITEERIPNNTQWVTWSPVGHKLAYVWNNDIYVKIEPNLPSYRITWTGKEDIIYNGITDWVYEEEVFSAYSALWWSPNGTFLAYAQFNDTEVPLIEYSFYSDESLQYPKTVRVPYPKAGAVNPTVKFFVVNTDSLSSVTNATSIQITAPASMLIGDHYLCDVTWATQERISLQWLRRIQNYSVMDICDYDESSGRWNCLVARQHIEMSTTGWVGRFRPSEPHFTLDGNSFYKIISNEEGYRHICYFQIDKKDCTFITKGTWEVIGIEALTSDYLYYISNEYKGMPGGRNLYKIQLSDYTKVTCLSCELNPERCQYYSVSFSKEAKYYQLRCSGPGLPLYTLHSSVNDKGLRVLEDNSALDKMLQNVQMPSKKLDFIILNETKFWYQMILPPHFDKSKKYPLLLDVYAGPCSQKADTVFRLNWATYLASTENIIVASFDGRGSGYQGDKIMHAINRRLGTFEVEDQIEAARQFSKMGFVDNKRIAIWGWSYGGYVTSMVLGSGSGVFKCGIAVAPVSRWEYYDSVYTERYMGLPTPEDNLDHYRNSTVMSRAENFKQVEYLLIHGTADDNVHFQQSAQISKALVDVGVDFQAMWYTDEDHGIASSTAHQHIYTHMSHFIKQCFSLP
Procedure, shortened: (§1)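 Confluent human cells (glioblastoma LN18, LN229, LNZ308; brain endothelial HCEC; lung PO03 or skin PG98/5 fibroblasts) grown in DMEM with 4.5 g/L glucose and 10% FCS, then lysed in PBS (pH 7.2-7.4) containing 0.1% Triton X-100. Compound was diluted from methanol stock into water and preincubated 5-10 min at room temperature. Gly-Pro-AMC was then added. Duplicate wells.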

[2] = target: T1, Prolyl endopeptidase (Homo sapiens, UniProt P48147); assay: Inhibition of prolyl oligopeptidase in human LN229 cell extracts assessed as blockade of Z-Gly-Pro-AMC substrate hydrolysis by fluorimetric assay
T1 sequence (P48147 whole entry): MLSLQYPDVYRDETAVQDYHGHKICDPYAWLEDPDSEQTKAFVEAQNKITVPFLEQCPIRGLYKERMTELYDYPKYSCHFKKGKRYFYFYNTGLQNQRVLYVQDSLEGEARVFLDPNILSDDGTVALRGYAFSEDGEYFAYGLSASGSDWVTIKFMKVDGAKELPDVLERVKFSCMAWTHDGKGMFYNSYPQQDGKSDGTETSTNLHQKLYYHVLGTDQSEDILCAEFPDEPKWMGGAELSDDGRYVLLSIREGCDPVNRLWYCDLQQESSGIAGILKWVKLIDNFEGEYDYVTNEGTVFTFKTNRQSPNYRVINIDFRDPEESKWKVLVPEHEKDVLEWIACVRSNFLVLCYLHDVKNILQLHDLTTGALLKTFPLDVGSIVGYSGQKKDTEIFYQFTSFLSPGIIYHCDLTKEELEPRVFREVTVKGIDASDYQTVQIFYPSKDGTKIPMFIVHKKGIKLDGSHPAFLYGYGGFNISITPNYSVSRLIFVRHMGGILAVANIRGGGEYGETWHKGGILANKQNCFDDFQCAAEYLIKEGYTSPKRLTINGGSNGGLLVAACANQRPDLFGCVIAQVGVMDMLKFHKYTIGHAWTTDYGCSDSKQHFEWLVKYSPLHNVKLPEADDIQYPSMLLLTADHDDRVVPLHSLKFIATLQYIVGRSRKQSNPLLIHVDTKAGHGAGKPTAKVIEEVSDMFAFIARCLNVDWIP

[3] = target: Dipeptidyl peptidase 4 (Homo sapiens) (UniProt P27487); assay: Inhibition of DPP4 in intact human brain derived endothelial cells assessed as blockade of Gly-Pro-AMC substrate hydrolysis at 100 uM by fluorimetric assay; type: cell-based; settings: Endothelial cell
Procedure, shortened: (§2)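 Confluent intact human glioblastoma (LN18, LN229, LNZ308), brain endothelial HCEC, or lung PO03 and skin PG98/5 fibroblast monolayers kept in PBS (pH 7.2-7.4) without detergent. Compound was diluted from methanol stock into water and preincubated 5-10 min at room temperature. Gly-Pro-AMC was then added and hydrolysis read by fluorescence. Duplicate wells.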

[4] = target: T1, Prolyl endopeptidase; assay: Inhibition of prolyl oligopeptidase in intact human HCEC cells assessed as blockade of Z-Gly-Pro-AMC substrate hydrolysis by fluorimetric assay; type: cell-based
[5] = target: T1, Prolyl endopeptidase; assay: Inhibition of prolyl oligopeptidase in human LNZ308 cell extracts assessed as blockade of Z-Gly-Pro-AMC substrate hydrolysis by fluorimetric assay
[6] = target: T1, Prolyl endopeptidase; assay: Inhibition of prolyl oligopeptidase in intact human LN229 cells assessed as blockade of Z-Gly-Pro-AMC substrate hydrolysis by fluorimetric assay; type: cell-based
[7] = target: Dipeptidyl peptidase 4 (Homo sapiens) (UniProt P27487); assay: Inhibition of DPP4 in intact human fibroblasts assessed as blockade of Gly-Pro-AMC substrate hydrolysis at 100 uM by fluorimetric assay; procedure, shortened: as §2
[8] = target: Dipeptidyl peptidase 4 (Homo sapiens) (UniProt P27487); assay: Inhibition of DPP4 in human brain derived endothelial cell extracts assessed as blockade of Gly-Pro-AMC substrate hydrolysis at 100 uM by fluorimetric assay; type: cell-free; procedure, shortened: as §1
[9] = target: Dipeptidyl peptidase 4 (Homo sapiens) (UniProt P27487); assay: Inhibition of DPP4 in human astrocyte derived cell extracts assessed as blockade of Gly-Pro-AMC substrate hydrolysis at 100 uM by fluorimetric assay; procedure, shortened: as §1
[10] = target: T1, Prolyl endopeptidase; assay: Inhibition of prolyl oligopeptidase in intact human LNZ308 cells assessed as blockade of Z-Gly-Pro-AMC substrate hydrolysis by fluorimetric assay; type: cell-based
[11] = target: Dipeptidyl peptidase 4 (Homo sapiens) (UniProt P27487); assay: Inhibition of DPP4 in intact human astrocyte derived cells assessed as blockade of Gly-Pro-AMC substrate hydrolysis at 100 uM by fluorimetric assay; procedure, shortened: as §2
[12] = target: T1, Prolyl endopeptidase; assay: Inhibition of prolyl oligopeptidase in human HCEC cell extracts assessed as blockade of Z-Gly-Pro-AMC substrate hydrolysis by fluorimetric assay; type: cell-free
[13] = target: T2, Prolyl endopeptidase (Homo sapiens) (UniProt P48147); assay: Inhibition of prolyl oligopeptidase in human fibroblast extracts assessed as blockade of Z-Gly-Pro-AMC substrate hydrolysis at 100 uM by fluorimetric assay
T2 sequence (whole entry): T1 sequence (P48147 whole entry)
Procedure, shortened: (§3)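 Confluent human glioblastoma (LN18, LN229, LNZ308), brain endothelial HCEC, or lung PO03 and skin PG98/5 fibroblasts extracted in PBS with 0.1% Triton X-100. Compound was diluted from methanol stock into water and preincubated 5-10 min at room temperature. Z-Gly-Pro-AMC was then added and read by fluorescence. Duplicate wells.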

[14] = target: T2, Prolyl endopeptidase (Homo sapiens); assay: Inhibition of prolyl oligopeptidase in human astrocyte derived cell extracts assessed as blockade of Z-Gly-Pro-AMC substrate hydrolysis at 100 uM by fluorimetric assay; procedure, shortened: as §3
[15] = target: T2, Prolyl endopeptidase (Homo sapiens); assay: Inhibition of prolyl oligopeptidase in human brain derived endothelial cell extracts assessed as blockade of Z-Gly-Pro-AMC substrate hydrolysis at 100 uM by fluorimetric assay; type: cell-free; procedure, shortened: as §3
[16] = target: T2, Prolyl endopeptidase (Homo sapiens); assay: Inhibition of prolyl oligopeptidase in intact human fibroblasts assessed as blockade of Z-Gly-Pro-AMC substrate hydrolysis at 100 uM by fluorimetric assay
Procedure, shortened: (§4)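 Intact confluent human glioblastoma (LN18, LN229, LNZ308), brain endothelial HCEC, or lung PO03 and skin PG98/5 fibroblast monolayers in PBS (pH 7.2-7.4), cells grown beforehand in DMEM with 10% FCS. Compound was diluted from methanol stock into water and preincubated 5-10 min at room temperature. Z-Gly-Pro-AMC was then added and read fluorimetrically. Duplicate wells.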

[17] = target: T2, Prolyl endopeptidase (Homo sapiens); assay: Inhibition of prolyl oligopeptidase in intact human brain derived endothelial cells assessed as blockade of Z-Gly-Pro-AMC substrate hydrolysis at 100 uM by fluorimetric assay; type: cell-based; settings: Endothelial cell; procedure, shortened: as §4
[18] = target: T2, Prolyl endopeptidase (Homo sapiens); assay: Inhibition of prolyl oligopeptidase in intact human astrocyte derived cells assessed as blockade of Z-Gly-Pro-AMC substrate hydrolysis at 100 uM by fluorimetric assay; procedure, shortened: as §4

inhibition [1]	pIC50 [2]	inhibition [3]	pIC50 [4]	pIC50 [5]	pIC50 [6]	inhibition [7]	inhibition [8]	inhibition [9]	pIC50 [10]	inhibition [11]	pIC50 [12]	inhibition [13]	inhibition [14]	inhibition [15]	inhibition [16]	inhibition [17]	inhibition [18]	Structure (SMILES)
inactive	6.30	inactive	5.89	6.70	5.70	inactive	inactive	inactive	5.60	inactive	6.15							N#C[C@@H]1CS[C@H]2C[C@@H](NC(=O)OCc3ccccc3)C(=O)N12
inactive		inactive				inactive	inactive	inactive		inactive		inactive	10%	10%	inactive	inactive	inactive	N#C[C@H]1CS[C@@H]2C[C@H](NC(=O)OCc3ccccc3)C(=O)N12
inactive		inactive				inactive	inactive	inactive		inactive		10%	inactive	inactive	10%	inactive	inactive	N#C[C@@H]1CO[C@H]2C[C@@H](NC(=O)OCc3ccccc3)C(=O)N12
inactive		inactive				inactive	inactive	inactive		inactive		10%	inactive	inactive	inactive	inactive	inactive	N#CC1CCSC2CC(NC(=O)OCc3ccccc3)C(=O)N12 (racemic)
inactive		inactive				inactive	inactive	inactive		inactive		10%	10%	> 50%	10%	10%	inactive	N#C[C@@H]1CS[C@H]2C[C@H](NC(=O)OCc3ccccc3)C(=O)N12
inactive		inactive				inactive	inactive	inactive		inactive		10%	inactive	inactive	10%	inactive	inactive	COC(=O)[C@@H]1CS[C@H]2C[C@@H](NC(=O)OCc3ccccc3)C(=O)N21
